# Laboratory results reported in PMC2819033 (Journal of medicinal chemistry, 2009).
# Read-outs that look alike come from different tables or passages of the source.
# Key:
# [1] = test system: SW480 (colon carcinoma) cells; test: MTT assay, SW480 cells; assay type: cell-based, Human; settings: read-out: IC50 SW480, 96 h exposure
# Summary of the method: (§1)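 Cells were kept in MEM with 10% heat-inactivated FBS, 1 mM pyruvate, 4 mM L-glutamine and 1% NEAA at 37 °C, 5% CO2. Seeding by trypsinization was SW480 2.5 × 103 and A2780 5.0 × 10^3 cells/well, with 24 h preincubation and 96 h exposure to serial dilutions. MTT was added for 4 h, formazan dissolved in DMSO, and read at 550 nm (reference 690 nm). IC50 was interpolated from T/C curves using ≥3 experiments, ≥6 replicates each.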
# [2] = test system: A2780 (ovarian carcinoma) cells; test: MTT assay, A2780 cells; assay type: cell-based, Human; settings: read-out: IC50 A2780, 96 h exposure
# Summary of the method: as §1
# [3] = n-octanol/water partition coefficient, shake flask method; assay type: physicochemical; settings: values of the aqua complexes
# Summary of the method: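 Partition was measured by the shake-flask method. For the octanol phase, UV/vis was read at each complex's absorption maximum against n-octanol standards from 1 to 100 μM. For the aqueous phase, ruthenium was measured by ICP-MS (101Ru and 102Ru) with external calibration from 1 to 30 ppb. These samples were prepared in 5% HNO3 with 1 ppb 185Re as internal standard.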
# [4] = test system: adenosine 5′-monophosphate (AMP); test: Nucleotide binding by 1H and 31P NMR, AMP; settings: ratio complex/nucleotide
# [5] = test system: thymidine 5′-monophosphate (TMP); test: Nucleotide binding by 1H and 31P NMR, TMP
# [6] = test system: guanosine 5′-monophosphate (GMP); test: Nucleotide binding by 1H and 31P NMR, GMP; settings: ratio complex/nucleotide
# [7] = test system: cytidine 5′-monophosphate (CMP); test: Nucleotide binding by 1H and 31P NMR, CMP
# [8] = test system: uridine 5′-monophosphate (UMP); test: Nucleotide binding by 1H and 31P NMR, UMP
# [9] = mononuclear analogue; cited from earlier work
# [10] = test system: A2780 (ovarian carcinoma) cells; settings: read-out: IC50 A2780; cited from earlier work
# [11] = test system: 5637-oxo oxoplatin-resistant cells; test: Crystal violet assay, 5637-oxo; assay type: cell-based, Human; settings: for Resistance factor 5637-oxo: 5637-oxo versus 5637; for IC50: read-out: IC50 5637-oxo, crystal violet, 96 h, oxoplatin-resistant line
# Summary of the method: (§2)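 Resistant sublines were derived in-house by weekly exposure to rising oxoplatin concentrations over several months. Cells grew as adherent cultures in RPMI with 10% heat-inactivated FBS and penicillin/streptomycin at 37 °C, 5% CO2. After seeding at 1.0 × 10^3 cells/well and 24 h preincubation, cells had 96 h exposure to 20 mM DMF stocks diluted 1000-fold in medium. Crystal violet was redissolved in 70% ethanol and read at 570 nm.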
# [12] = test system: RT-4 (bladder cancer) cells; settings: read-out: IC50 RT-4; crystal violet; cited from earlier work
# [13] = test system: 5637 (bladder cancer) cells; test: Crystal violet assay, 5637; assay type: cell-based, Human; settings: read-out: IC50 5637, 96 h
# Summary of the method: (§3)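 Crystal violet assay after 24 h preincubation. Adherent cells grown in RPMI with 10% heat-inactivated FBS and penicillin/streptomycin at 37 °C, 5% CO2; MCF-7 medium also had 1 mM sodium pyruvate and 1% nonessential amino acids. Seeding was 1.0 × 10^3 cells/well, or 250 cells/well for LCLC-103H. 20 mM DMF stocks were diluted 1000-fold in medium with 10% FCS for 96 h exposure. Bound dye was redissolved in 70% ethanol and read at 570 nm.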
# [14] = test system: DAN-G (pancreatic cancer) cells; settings: read-out: IC50 DAN-G; crystal violet; cited from earlier work
# [15] = test system: SISO-oxo oxoplatin-resistant cells; test: Crystal violet assay, SISO-oxo; assay type: cell-based, Human; settings: for Resistance factor SISO-oxo: SISO-oxo versus SISO; for IC50: read-out: IC50 SISO-oxo, crystal violet, 96 h, oxoplatin-resistant line
# Summary of the method: as §2
# [16] = test system: A-427 (lung cancer) cells; settings: read-out: IC50 A-427; crystal violet; cited from earlier work
# [17] = test system: KYSE70 (esophagus cancer) cells; test: Crystal violet assay, KYSE70; assay type: cell-based, Human; settings: read-out: IC50 KYSE70, 96 h
# Summary of the method: as §3
# [18] = test system: KYSE70-oxo oxoplatin-resistant cells; test: Crystal violet assay, KYSE70-oxo; assay type: cell-based, Human; settings: for Resistance factor KYSE70-oxo: KYSE70-oxo versus KYSE70; for IC50: read-out: IC50 KYSE70-oxo, crystal violet, 96 h, oxoplatin-resistant line
# Summary of the method: as §2
# [19] = test system: LCLC-103H (lung cancer) cells; settings: read-out: IC50 LCLC-103H; crystal violet; cited from earlier work
# [20] = test system: SISO (cervical cancer) cells; test: Crystal violet assay, SISO; assay type: cell-based, Human; settings: read-out: IC50 SISO, 96 h
# Summary of the method: as §3
# [21] = test system: DAN-G (pancreatic cancer) cells; test: Crystal violet assay, DAN-G; assay type: cell-based, Human; settings: read-out: IC50 DAN-G, 96 h
# Summary of the method: as §3
# [22] = test system: LCLC-103H (lung cancer) cells; test: Crystal violet assay, LCLC-103H; assay type: cell-based, Human; settings: read-out: IC50 LCLC-103H, 96 h
# Summary of the method: as §3
# [23] = test system: A-427 (lung cancer) cells; test: Crystal violet assay, A-427; assay type: cell-based, Human; settings: read-out: IC50 A-427, 96 h
# Summary of the method: as §3
# [24] = test system: MCF-7 (breast cancer) cells; test: Crystal violet assay, MCF-7; assay type: cell-based, Human; settings: read-out: IC50 MCF-7, 96 h
# Summary of the method: as §3
# [25] = test system: RT-4 (bladder cancer) cells; test: Crystal violet assay, RT-4; assay type: cell-based, Human; settings: read-out: IC50 RT-4, 96 h
# Summary of the method: as §3
IC50 [1],IC50 [2],log Poct/water ICP-MS [3],log Poct/water UV/vis [3],SMILES,Resistance factor 5637-oxo [11],IC50 [11],IC50 [13],Resistance factor SISO-oxo [15],IC50 [15],IC50 [17],Resistance factor KYSE70-oxo [18],IC50 [18],IC50 [20],also measured
76 ± 4 µM,84 ± 3 µM,−1.42,−1.42,"Cc1c([O-])c(=O)ccn1CCn1ccc(=O)c([O-])c1C.Cc1ccc(C(C)C)cc1.Cc1ccc(C(C)C)cc1.[Cl-].[Cl-].[Ru+2].[Ru+2] [1c, 1,2-Bis{chlorido[3-(oxo-κO)-2-methyl-4(1H)-pyridinonato-κO4](η ^6-p-cymene)ruthenium(II)}ethane]",,,,,,,,,,
2.5 ± 0.2 µM,5.7 ± 0.5 µM,−1.28,−1.23,"Cc1c([O-])c(=O)ccn1CCCCCCCCn1ccc(=O)c([O-])c1C.Cc1ccc(C(C)C)cc1.Cc1ccc(C(C)C)cc1.[Cl-].[Cl-].[Ru+2].[Ru+2] [5c, 1,8-Bis{chlorido[3-(oxo-κO)-2-methyl-4(1H)-pyridinonato-κO4](η ^6-p-cymene)ruthenium}octane]",,,,,,,,,,formation of AMP adducts [4]: proceeded rapidly and quantitatively up to a ratio of 2:1; reaction with TMP [5]: no reaction was observed; formation of GMP adducts [6]: proceeded rapidly and quantitatively up to a ratio of 2:1; reaction with CMP [7]: no reaction was observed; reaction with UMP [8]: no reaction was observed
> 100 µM,,,,"Cc1ccc(C(C)C)cc1.Cc1occc(=O)c1[O-].[Cl-].[Ru+2] [[RuCl(cym)(mal)] 8, chlorido(maltolato-κO^2)(η^6-p-cymene)ruthenium(II)]",,,,,,,,,,pKa values [9]: 9.23; IC50 [10]: > 100 µM
,,,,N.N.[Cl][Pt][Cl] [cisplatin],2.9,1.1 ± 0.4 µM,0.37 ± 0.01 µM,2.1,0.58 ± 0.08 µM,0.72 ± 0.11 µM,2.4,1.7 ± 0.4 µM,0.28 ± 0.04 µM,IC50 [12]: 1.61 ± 0.16 µM; IC50 [14]: 0.73 ± 0.34 µM; IC50 [16]: 1.96 ± 0.54 µM; IC50 [19]: 0.9 ± 0.19 µM
42 ± 1 µM,88 ± 12 µM,,,"CCCn1ccc(=O)c([O-])c1C.Cc1ccc(C(C)C)cc1.[Cl-].[Ru+2] [compound 7, chlorido[2-methyl-3-(oxo-κO)-1-propyl-4(1H)-pyridinonato-κO4](η^6-p-cymene)ruthenium(II)]",,,,,,,,,,
,,,,N.N.[Cl-].[Cl-].[OH-].[OH-].[Pt+4] [oxoplatin],3.4,10.6 ± 1.3 µM,3.1 ± 1.5 µM,3.1,5.2 ± 0.9 µM,4.2 ± 2.8 µM,2.1,8.8 ± 5.2 µM,1.7 ± 0.4 µM,IC50 [21]: 11.8 ± 3.2 µM; IC50 [22]: 17.2 ± 5.1 µM; IC50 [23]: 13 ± 2.7 µM; IC50 [24]: 5.5 ± 1.1 µM; IC50 [25]: 26 ± 8 µM
